One experiment concerns Caco-2. The experiment is described as follows: Apparent Permeability through Caco-2 cell monolayers (n = 4). Type of experiment: functional, cell-based. The procedure, abridged: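 Caco-2 cells seeded on polycarbonate inserts (0.45 µm pore, 6.5 mm) and grown 21 days to differentiate; TEER >400 Ω/cm² before and after. ³H-acetylated peptide or [¹⁴C]mannitol (200 µM) added apically in HBSS/25 mM HEPES pH 7.4, 37 °C, shaken 400 rpm. Receiver chamber swapped at 30, 90, 150 min; scintillation counting. Papp averaged over four replicates.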

Experiment [1] is filed under the species Rattus norvegicus. The experiment is described as follows: Percent Hemolysis observed in rat red blood cells when Treated with 2 mM concentration. Type of experiment: functional.
The species entered for experiment [2] is Rattus norvegicus. The experiment is described as follows: Percent Hemolysis observed in rat red blood cells when Treated with 5 mM concentration. Format: functional.
The species named for experiment [3] is Rattus norvegicus. In words: Percent Hemolysis observed in rat red blood cells when Treated with 1 mM concentration. Format: functional.

The term Papp denotes the rate of passage across a membrane or cell layer, normalised by area and donor concentration.

With `OC[C@@H](O)[C@@H](O)[C@H](O)[C@H](O)CO`, the Papp in the experiment with Caco-2 is 5.88 10e-6 cm s-1.
For the compound `CCCCCCCCCCCCOS(=O)(=O)[O-].[Na+]` [SODIUM LAURYL SULFATE], the Hemolysis in the experiment filed under Rattus norvegicus [1] was found to be 51.54%; in the experiment listed under Rattus norvegicus [2], 62.66%; in the experiment filed under Rattus norvegicus [3], 12.25%.
